Laboratory results from ChEMBL document CHEMBL1142739, “Development of spin-labeled probes for adenosine receptors” (J Med Chem, 2005).

Experiments:
[1] = target: T1, Adenosine receptor A3 (Homo sapiens) (UniProt P0DMS8); experiment: Percent inhibition of [3H]PSB-11 binding to adenosine A3 receptor at 10 uM
T1 sequence (whole entry): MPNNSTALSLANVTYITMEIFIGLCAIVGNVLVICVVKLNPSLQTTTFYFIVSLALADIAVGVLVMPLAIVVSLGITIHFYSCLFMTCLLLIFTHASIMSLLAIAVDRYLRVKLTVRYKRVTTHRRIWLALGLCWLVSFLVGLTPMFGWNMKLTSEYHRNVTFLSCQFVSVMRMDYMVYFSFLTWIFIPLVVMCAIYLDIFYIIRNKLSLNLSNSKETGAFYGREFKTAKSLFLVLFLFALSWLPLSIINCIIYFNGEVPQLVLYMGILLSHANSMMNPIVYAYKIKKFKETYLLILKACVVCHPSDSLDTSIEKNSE
How it was run: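 Radioligand competition assay; membranes from HEK cells stably expressing the human receptor. Percent inhibition of radioligand binding is reported at the stated test concentration.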

Adenosine receptor A2a [2] = target: T2, Adenosine receptor A2a (Rattus norvegicus, UniProt P30543); experiment: Inhibition of [3H]MSX-2 binding to adenosine A2a receptor
Adenosine receptor A2b [3] = target: T3, Adenosine receptor A2b (Homo sapiens, UniProt P29275); experiment: Inhibition of [3H]PSB-298 binding to adenosine A2b receptor
T3 sequence (P29275 whole entry): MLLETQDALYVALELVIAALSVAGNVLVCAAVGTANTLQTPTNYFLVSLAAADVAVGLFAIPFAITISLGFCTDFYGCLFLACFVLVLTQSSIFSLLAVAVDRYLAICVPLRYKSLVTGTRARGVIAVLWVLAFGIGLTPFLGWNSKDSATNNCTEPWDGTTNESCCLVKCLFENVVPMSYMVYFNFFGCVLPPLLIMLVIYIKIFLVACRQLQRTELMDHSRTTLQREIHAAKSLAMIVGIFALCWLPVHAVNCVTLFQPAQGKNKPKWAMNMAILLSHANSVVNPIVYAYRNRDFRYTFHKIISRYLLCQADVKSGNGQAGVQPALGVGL

Adenosine receptor A3 = target: T4, Adenosine receptor A3 (Homo sapiens, UniProt P0DMS8); experiment: Inhibition of [3H]PSB-11 binding to adenosine A3 receptor
T4 sequence (P0DMS8 whole entry): T1 sequence (whole entry)

Adenosine receptor A1 [4] = target: T5, Adenosine receptor A1 (Rattus norvegicus, UniProt P25099); experiment: Inhibition of [3H]CCPA binding to adenosine A1 receptor
T5 sequence (P25099 whole entry): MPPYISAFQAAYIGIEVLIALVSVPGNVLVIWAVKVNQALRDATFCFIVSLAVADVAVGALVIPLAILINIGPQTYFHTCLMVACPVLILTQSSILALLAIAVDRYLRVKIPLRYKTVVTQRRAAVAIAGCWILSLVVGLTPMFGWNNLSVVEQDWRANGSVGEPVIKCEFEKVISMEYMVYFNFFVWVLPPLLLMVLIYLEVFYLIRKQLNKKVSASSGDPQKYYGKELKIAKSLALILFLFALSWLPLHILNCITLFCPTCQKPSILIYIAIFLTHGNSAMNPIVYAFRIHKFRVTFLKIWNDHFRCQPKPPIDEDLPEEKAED
How it was run: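 Radioligand competition assay; rat brain cortical membranes as the receptor source.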

Adenosine receptor A1 [5] = target: T5, Adenosine receptor A1; experiment: Inhibition of [3H]R-PIA binding to adenosine A1 receptor
How it was run: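 Competition binding on rat brain cortical membranes as the A1 source. Where no Ki was reached, percent inhibition of radioligand binding was reported at 1 or 10 µM test compound.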

Adenosine receptor A2a [6] = target: T2, Adenosine receptor A2a; experiment: Inhibition of [3H]NECA binding to adenosine A2a receptor
How it was run: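 Competition binding on rat brain striatal membranes as the A2A source. Where no Ki was reached, percent inhibition of radioligand binding was reported at 1 or 10 µM test compound.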

Adenosine receptor A2b [7] = target: T3, Adenosine receptor A2b; experiment: Inhibition of [3H]ZM-241380 binding to adenosine A2b receptor
[8] = target: T6, Adenosine receptor A2b (Homo sapiens) (UniProt P29275); experiment: Percent inhibition of [3H]PSB-298 binding to adenosine A2b receptor at 10 uM
T6 sequence (whole entry): T3 sequence (P29275 whole entry)
How it was run: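 Radioligand competition assay; membranes from CHO cells stably expressing the human receptor. Percent inhibition of radioligand binding is reported at the stated test concentration.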

T2 sequence (P30543 whole entry): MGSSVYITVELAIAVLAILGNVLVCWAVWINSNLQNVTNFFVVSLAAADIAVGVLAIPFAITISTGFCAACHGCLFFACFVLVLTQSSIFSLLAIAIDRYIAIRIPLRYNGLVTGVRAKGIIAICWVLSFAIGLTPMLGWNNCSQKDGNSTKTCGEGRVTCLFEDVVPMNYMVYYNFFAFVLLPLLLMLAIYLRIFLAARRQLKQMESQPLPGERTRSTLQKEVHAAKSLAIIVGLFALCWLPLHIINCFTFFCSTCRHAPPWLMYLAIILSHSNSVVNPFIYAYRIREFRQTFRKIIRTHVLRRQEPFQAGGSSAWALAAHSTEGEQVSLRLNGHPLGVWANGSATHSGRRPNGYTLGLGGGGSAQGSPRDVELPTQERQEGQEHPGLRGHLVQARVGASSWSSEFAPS

Structure (SMILES)	inhibition [1] [%]	Ki (Adenosine receptor A2a [2]) [nM]	Ki (Adenosine receptor A2b [3]) [nM]	Ki (Adenosine receptor A3) [nM]	Ki (Adenosine receptor A1 [4]) [nM]	Ki (Adenosine receptor A1 [5]) [nM]	Ki (Adenosine receptor A2a [6]) [nM]	Ki (Adenosine receptor A2b [7]) [nM]	inhibition [8] [%]
CCCn1c(=O)c2nc(C3=CC(C)(C)N([O])C3(C)C)[nH]c2n(CCC)c1=O	47	3800	3100	~10000	8.23				
CCCn1c(=O)c2[nH]c(C3CCCC3)nc2n(Cc2ccccc2)c1=O				54.6		8.7	511		
CCCCn1c(=O)[nH]c2[nH]c(-c3ccc(OCC(=O)Nc4ccc(CC(=O)O)cc4)cc3)nc2c1=O		479		676	41			5.3	
CCCn1c(=O)c2nc(C3CCCC3)[nH]c2n(CC2=CC(C)(C)N([O])C2(C)C)c1=O		8780	> 1000	1700	5.47				23
CCCn1c(=O)c2nc(C3CC(C)(C)N([O])C(C)(C)C3)[nH]c2n(CCC)c1=O		6750	> 10000	~10000	160				
